# Measured values as given in PubChem BioAssay AID504775 (Broad Institute, 2011).
# About 310 (0.097%) of roughly 320,000 compounds were called active. The sample holds actives, similar compounds and a random draw of the others, so the mix is not that of the screen. A number with no mark means an inactive call.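 How the source made its calls: active means mean replicate activation of at least 60% and every replicate at or above 60%; inconclusive means mean or all-replicate condition met, but not both; inactive means mean below 60% and not all replicates reaching 60%.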
# Experiment: enhancers of HDL lipid transfer via mSR-BI – ldlA[mSR-BI] CHO cells, DiI fluorescence, primary screen (AID 504775);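 further: 0% = median plate neutral-control signal and 100% = twice that signal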
# Settings: DiI-HDL uptake fluorescence, 3 h, at 12.5 µM, hits give high values, 100 = double the neutral-control signal
# Outline: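 System: CHO ldlA[mSR-BI] cells / Medium: HEPES-buffered (25 mM, pH 7.4) F12 plus 0.5% BSA / Probe or stimulus: labelled HDL, 10 µg/mL / Doses: single compound concentration, delivered by pin transfer / Schedule: 3 h, 37 °C / Measured by: DiI fluorescence, bottom read / Measure: cell-associated DiI fluorescence as measure of HDL uptake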
row,Structure (SMILES),activation
1,COc1cccc(CNC(=O)CN(C)S(=O)(=O)c2ccc3c(c2)c(=O)n(C)c(=O)n3C)c1,-3.22%
2,COC(=O)c1ccc(CNC(=O)Cn2cc(C)c(=O)[nH]c2=O)cc1,-1.85%
3,CCCCN1CC(COc2ccccc2)Oc2cccc(F)c2S1(=O)=O (configuration not stated),-3.91%
4,S=C(Nc1ccccc1)Nc1ccc2ccccc2c1,-9.12%
5,CC(=O)OC1CCC2C3CCC4=C(CC(F)C(=O)C4)C3CCC12C (configuration not stated),-3.99%
6,CC(C)CN1CC(C)C(=O)N(c2ccccc2)C1=S (configuration not stated),3.77%
7,FC(F)(F)c1ccc(-c2cccc3c2C2CC3CCN2Cc2ccccc2)cc1 (configuration not stated),20.1%
8,CC1C(C)N(C(=O)CCl)c2ccccc2N1C(=O)CCl (configuration not stated),12%
9,COc1ccccc1N1CCN(C(=O)c2ccc(NC3=NC4CS(=O)(=O)CC4S3)cc2)CC1 (configuration not stated),14.4%
10,Oc1ccc(-c2nc3ccccc3nc2-c2ccc(O)cc2O)c(O)c1,-26%
11,COc1cc(C(=O)CCc2ccc3c(c2)OCO3)cc(OC)c1OC,-43.2%
12,CCOc1ccc(CCNC(=O)COC(=O)C2CCN(S(=O)(=O)c3ccccc3)CC2)cc1OCC,-35%
13,COc1ccc(S(=O)(=O)N2CCC(C(=O)N3CCOCC3)CC2)cc1OC,0.407%
14,O=C(CCCCCCCC(=O)N1CCCCC1)N1CCCCC1,7.36%
15,CN(CCc1ccccc1)C(=O)c1cccc(NC(=O)Cc2cccc(NC(=O)C3CCCN(C(=O)C4CCC4)C3)c2)c1 (configuration not stated),-26.9%
16,COc1ccc(Br)cc1/C=N/Nc1ccc(S(=O)(=O)Nc2ccccc2C(=O)O)cc1[N+](=O)[O-],16.3%
17,COc1ccc(CC(=O)N[C@@H]2c3cc(OC)c(OC)cc3C[C@H]2OCc2ccccc2)cc1,-26.8%
18,Cc1sc(NC(=O)C2=COCCO2)c(C#N)c1C,172% (active)
19,O=C(NNC(=O)c1ccc2ccccc2c1)c1ccc(Cl)cc1,17.1%
20,COC(=O)CC(CC(=O)OC)n1cccc1,7.62%
21,C[C@@H]1NS(=O)(=O)c2cc(Cl)ccc2O[C@@H]1c1ccccc1,-33.6%
22,C=CC(=O)Nc1ccc(Nc2ccnc(Nc3ccc(N4CCN(C)CC4)cc3)n2)cc1,-5.16%

row,Structure (SMILES),activation
1,CC12CCCCC1=CC(=O)CC2 (configuration not stated),0.111%
2,CCc1c(Nc2ccccc2C)nc(N)[nH]c1=O,-3.67%
3,O=C1NC(=O)C(CCc2ccccc2)(c2ccccc2)N1 (configuration not stated),20.8%
4,O=C1NC(c2ccccc2)Cc2ccncc21 (configuration not stated),37.2%
5,COc1ccc(CC(=O)NC(C)c2ccc(Cl)c(Cl)c2)cc1S(=O)(=O)N1CCOCC1 (configuration not stated),-4.63%
6,CN(C)C(=O)CCc1ccc2c3c([nH]c2c1)[C@]1(CCC2CCCC2)[C@@H](C(=O)N2CCOCC2)C[C@H](CC(=O)NCc2ccco2)C(=O)N1CC3,14.3%
7,O=c1[nH]c(=S)[nH]c(O)c1/C=C1\C=Nc2ccccc21,12.1%
8,CCOC(=O)CCC(NC(=O)c1ccc(CNc2nc3cc(C(F)(F)F)ccc3nc2C(=O)OCC)cc1)C(=O)OCC (configuration not stated),-43.7%
9,Cc1cc(C)c(C=NNc2nc3c([nH]2)c(=O)n(C)c(=O)n3C)c(C)c1,12.4%
10,Cc1nc2ccc(N)nc2nc1C,-22.1%
11,Cc1ccc(NC(=O)C(C)OC(=O)C2CC3CCCC(C2)C3=O)cc1S(=O)(=O)N1CCOCC1 (configuration not stated),-2.41%
12,CC(C)C(c1nnnn1C1CCCCC1)N1CCN(C(=O)c2ccco2)CC1 (configuration not stated),4.65%
13,CCC(CC)c1nnc(NC(=O)C2=COCCO2)s1,9.84%
14,O=C(NNS(=O)(=O)c1ccc([N+](=O)[O-])cc1)C1CCCCC1,62.5% (active)
15,CN(C(=O)c1cccc(NC(=O)Cc2ccc(NC(=O)C3CCCN(C(=O)C4CCCC4)C3)cc2)c1)C1CCC1 (configuration not stated),-86.9%
16,COc1cccc(-c2sc3ccc(OC)cc3c2-c2ccc(OCCN3CCCCC3)cc2)c1,-2.84%
17,CCOC(=O)[C@H]1[C@H]2COc3ccc(Cl)cc3[C@@H]2N2C(=O)c3cc(C)ccc3NC(=O)[C@@]12C,5.05%
18,CCOC(=O)C(Cc1ccc(N)cc1)N1C(=O)c2ccccc2C1=O (configuration not stated),-16%
19,Cc1ccc(Cn2c(C)c3cnn(CC(=O)NCCN4CCOCC4)c(=O)c3c2C)cc1,-22.1%
20,C#CCOCCOCCOCCNc1nc(N2CCOCC2)nc(N2CCN(C(=O)[C@H](Cc3ccc(O)cc3)n3cc(CCO)nn3)CC2)n1,15.4%
21,CCCN(CCC)S(=O)(=O)c1cc2c(cc1Br)CCN2C(=O)CC,-7.1%
22,C/C(=N\Nc1ccc(Cl)nn1)c1ccccc1O,7.73%

row,Structure (SMILES),activation
1,CCOC(=O)c1ccccc1NC(=O)CSc1nc2c(sc(=S)n2CC)c(=O)[nH]1,15.7%
2,COc1ccccc1N(CC(=O)Nc1c(C)n(C)n(-c2ccccc2)c1=O)S(=O)(=O)c1ccccc1,12%
3,Cc1ccc(C(=O)O)c(NC=O)c1OCc1ccccc1,19.3%
4,NC(=S)NN=C1CCCC(C(F)(F)F)C1 (configuration not stated),-74%
5,CC(C)c1ccc(C=NNc2ccc([N+](=O)[O-])cn2)cc1,2.92%
6,CN(C(=O)c1ccc(NC(=O)Cc2cccc(NC(=O)C3CCN(C(=O)c4ccccc4)CC3)c2)cc1)C1CC1,-15%
7,Cc1ccc(OCCNC(=O)c2cccc(S(=O)(=O)N3CCN(Cc4ccccc4)CC3)c2)cc1,-20.6%
8,CCc1c(Nc2ccccc2Cl)nc(N)[nH]c1=O,15.3%
9,COc1ccc(S(=O)(=O)N2CCC(C(=O)N3CCc4ccccc4C3)CC2)cc1OC,4.32%
10,COc1ccc(C(CNC(=O)c2cccc(S(=O)(=O)Nc3ccc(Br)cc3)c2)N(C)C)cc1 (configuration not stated),24.3%
11,CC(=O)OCC(=O)C1(O)CCC2C3CC(C)C4=CC(=O)CCC4(C)C3C(O)CC21C (configuration not stated),-0.166%
12,CCCCN1CC(CO)Oc2cccc(F)c2S1(=O)=O (configuration not stated),10.7%
13,COc1ccc(S(=O)(=O)N2CCc3ccccc32)cc1C(=O)Nc1cc(S(C)(=O)=O)ccc1Cl,-27.5%
14,N=C1c2ccccc2-c2ccccc21,9.24%
15,C=CCN1C=C(C(=O)c2ccccc2)C(=O)CC1,19.3%
16,CN(C)CCNC(=O)c1ccc(Cl)c2cc3ccccc3nc12,8.43%
17,N#CC1=C(N)Oc2cc(N)ccc2C1c1ccccc1 (configuration not stated),23.9%
18,Cc1ccc2c(O)c(Cc3ccccc3)c(=O)[nH]c2n1,-7.66%
19,CCC(c1nnnn1C1CCCC1)N1CCN(C(=O)c2ccco2)CC1 (configuration not stated),3.81%
20,COc1ccc2nc(N3C(=O)C(O)=C(C(=O)c4ccco4)C3c3ccco3)sc2c1 (configuration not stated),2.11%
21,CCN1C[C@@H]2[C@@H]3C(=O)N(C)C(=O)[C@@H]3[C@](C)(C1=O)N2C(=O)c1ccccc1,-27.8%
22,CC(C)C(c1nnnn1CCc1ccccc1)N1CCN(C(=O)c2ccco2)CC1 (configuration not stated),424% (active)

row,Structure (SMILES),activation
1,COc1ccc(C(C(=O)NC2CCCCC2)N(C(=O)CCl)c2ccccc2Cl)cc1 (configuration not stated),88.3% (active)
2,O=C(NN=Cc1ccccc1)c1ccccc1,4.39%
3,CC1=CC(C)(C)Nc2ccc(OC(=O)C(Cc3ccccc3)N3C(=O)C4CCCCC4C3=O)cc21 (configuration not stated),62.9% (active)
4,COc1cc(C(=O)N2CCN(S(=O)(=O)c3ccc(C(C)C)cc3)CC2)ccc1OCC(=O)N1CCOCC1,10.9%
5,CN1CCOC1c1ccc(C2OCCN2C)cc1 (configuration not stated),6.99%
6,O=C(NCC(O)c1ccc([N+](=O)[O-])cc1)C1CCCCC1 (configuration not stated),2.53%
7,O=C(NCCc1ccccc1)c1ccc(NC2=NC3CS(=O)(=O)CC3S2)cc1 (configuration not stated),85.7% (active)
8,COc1ccc(S(=O)(=O)N2C[C@H]3CON(C)[C@H]3C[C@H]2c2cccc(Br)c2)cc1,7.88%
9,Cc1ccc(S(=O)(=O)N2CCC(C(=O)N3CCCCCCC3)CC2)cc1,-7.71%
10,O=C1OC(Cc2ccccc2)C(c2ccccc2)C1=O (configuration not stated),5.71%
11,CCCCOC(=O)c1[nH]c(C)c(C(=O)OC)c1C,176% (active)
12,O=[N+]([O-])c1ccc(COc2ccccc2CN2CCOCC2)cc1,19.3%
13,CCOC(=O)c1c(C)[nH]c(C(=O)OCC(=O)c2ccc(OC)cc2OC)c1C,-45.7%
14,CCCCNC1(C#N)CCN(Cc2ccccc2)CC1,2.1%
15,O=C1CC(C(=O)O)NC(=S)N1 (configuration not stated),3.49%
16,COc1ccc2sc(-c3ccccc3OC)c(-c3ccc(OCCN4CCCC4)cc3)c2c1,88% (active)
17,COc1cc(S(=O)(=O)N2CCN(C(=O)C3CC3)CC2)ccc1NC(C)=O,60.7% (active)
18,CC(C)(C)OC(=O)N(Cc1ccccc1)Cc1ccc(OCc2cccc(NC(=O)c3ccccc3)c2)cc1,-30.4%
19,Oc1cccc(CCc2ccccn2)c1,0.288%
20,COc1ccc(C2NCCCC2c2ccccc2)cc1 (configuration not stated),-26.9%
21,COc1ccc2c(c1)[C@H]1[C@H](CO2)[C@H](c2ccccc2)[C@]2(C)C(=O)Nc3cc(F)c(F)cc3C(=O)N12,-10.6%
